# Screening data as filed in PubChem.
# Sampled rows, rich in hits. Any-hit rate of the full collection: about 3.1%.
# KCNQ1 act: human KCNQ1 channel potentiation or activation | P51787 | CHO-K1 KCNQ1, thallium flux FluxOR fluorescence; hits give high values | B-score at 10 µM | hit rate 0.35% among 310,000;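 active = fluorescence ratio B-score, a plate-corrected score, at least three library SD, with initial intensity B-score within 5 SD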
#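 Schedule – 37 °C overnight plating, 90-min dark dye load, 20-min compound pretreatment · System – stable KCNQ1 CHO-K1 line · Probe or stimulus – thallium- and potassium-containing depolarizing buffer · Measured by – kinetic FluxOR fluorescence, 10 s baseline plus 110 s post-stimulus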
# KCNK9 block: blocks the human KCNK9 two-pore domain potassium channel. HEK293 KCNK9, FluxOR thallium flux fluorescence; hits give low values. B-score at 10 µM. hit rate 1.2% among 310,000;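 active = ratio B-score over 3 SD below the library mean, with starting fluorescence within 5 SD of its mean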;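 note: negative B-score means less thallium flux so channel inhibition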
# KCNQ1 inh: human KCNQ1 channel inhibition. CHO-K1 KCNQ1, FluxOR thallium flux fluorescence; hits give high values. B-score at 10 µM. hit rate 1.3% among 310,000;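 active = compounds whose thallium flux B-score, printed positive for inhibition, exceeds three library SD while starting fluorescence stays within three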;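 note: channel opened by potassium depolarization with thallium stimulus after 20 min compound exposure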
# KCNK3 inh: human KCNK3 channel inhibition, primary screen; O14649; CHO-KCNK3 thallium flux, FluxOR fluorescence; hits give low values; B-score at 10 µM; hit rate 0.84% among 340,000; AID 602410;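 active = B-score under library mean minus 4 SD, starting fluorescence ratio at most library mean plus 5 SD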;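 note: more negative B-score means stronger inhibition of thallium flux through KCNK3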
# hERG protect: shields human hERG channel from block by proarrhythmic agents; Q12809; CHO-hERG, FluxOR thallium flux, dofetilide IC70 present; activation (rescue from dofetilide block), less the hit threshold, % at 10 µM; hit rate 0.51% among 310,000;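 active = activation above the mean of controls blocked by dofetilide plus 5 SD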;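 note: thallium influx through hERG after potassium depolarization seen as dye fluorescence rise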
# KCNK9 inh conf: confirmation of human KCNK9 potassium channel inhibitors; shares compounds with KCNK9 block; HEK293 KCNK9 cells, FluxOR thallium flux fluorescence; inhibition, % at 10 µM; hit rate 43% among 4,900;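 active = thallium signal inhibited by more than 5 SD of the compound-free buffer control wells, on both duplicate plates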;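 note: 0% = assay buffer control wells without compound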
# Kir2-1 spec: mouse Kir2.1 off-target activity of KCNK9 modulators; shares compounds with KCNK9 block; Kir2.1 cells, FluxOR thallium flux fluorescence; inhibition, % at 10 µM; hit rate 4% among 4,900; AID 492993;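 active = thallium signal drop more than 5 SD beyond the mean of the no-compound control wells, seen in both duplicate plates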;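 note: signal is fluorescence rise after thallium addition divided by baseline fluorescence; plate controls were assay buffer only for no effect and full block by chlorpromazine control for full effect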
# HEK293 Tl ctr: second counter-screen for KCNK9 modulators: effect in non-induced cells. shares compounds with KCNK9 block. non-induced KCNK9-HEK293, FluxOR thallium flux. inhibition, % at 10 µM. hit rate 40% among 4,900. AID 492997;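 active = thallium signal drop beyond 5 SD of the untreated control mean, on both duplicate plates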;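 note: plate controls were buffer only IC0 wells for no effect and SID17386958 at its maximal inhibitory level for full effect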
# The depositor's hits bear a star; i = inactive; . = no result given.
SMILES,KCNQ1 act,KCNK9 block,KCNQ1 inh,KCNK3 inh,hERG protect,KCNK9 inh conf,Kir2-1 spec,HEK293 Tl ctr
COc1cccc(OC)c1OCCCN1CCC(Cc2ccccc2)CC1,i,i,i,i,-10,i,i,i
FC(F)(F)c1ccc(-c2nc(=S)[nH][nH]2)cc1,i,i,i,i,-20,i,i,i
Cc1nn(-c2ccccc2)c2c1c(C)c(CCC(=O)N1CCOCC1)c(=O)n2C,i,i,i,i,-17,i,i,i
CN(C)c1ccc(C(=O)c2ccc(N(C)C)c3ccccc23)cc1,i,i,i,i,-4,i,i,i
C=CCOc1ccc(/C=C2\SC(=S)N(NS(=O)(=O)c3ccccc3)C2=O)cc1,15*,i,i,i,-4,i,i,i
CNC(=S)N(CCN(C)C)Cc1cc2cc3c(cc2[nH]c1=O)OCO3,i,i,i,i,-5,.,.,.
O=C(NC(=S)N1CCN(c2ccc(O)cc2)CC1)c1cccs1,i,i,i,i,-10,.,.,.
COc1ccc(CN2CCN(c3ncnc4scc(-c5ccc(F)cc5)c34)CC2)cc1,i,i,i,i,-12,.,.,.
CC(C)=CCc1c(O)ccc(C2COc3c(CC=C(C)C)c(O)cc(O)c3C2=O)c1O (stereo unspecified),i,-24*,i,i,-18,66%*,i,28%*
COc1ccc(OC)c(C=Nc2ccccc2-c2nc3ccccc3[nH]2)c1,i,-8.4*,i,i,-14,39%*,i,28%*
COc1ccccc1CN1CC(C(=O)N2CCC(OC)CC2)CCC1=O (stereo unspecified),i,i,i,i,-8,.,.,.
Cc1ccc(-c2csc3ncnc(SCc4ccc(C(=O)O)cc4)c23)cc1,33*,i,i,i,15*,i,i,i
O=C1CSC(=S)N1/N=C/c1cc(Br)c(O)c(Br)c1,i,-9.8*,i,i,-33,64%*,57%*,70%*
Cc1ccc(C)c(OCC(=O)N(Cc2nnc(-c3ccccc3Cl)o2)C2CC2)c1,i,i,i,i,-17,i,i,i
Cc1cc(C)c(-c2csc(NC(=O)/C=C/c3cccs3)n2)c(C)c1,i,i,i,i,-5,i,i,i
CC(OC(=O)/C=C/c1ccco1)C(=O)NC1CCCCC1C (stereo unspecified),.,.,.,i,.,.,.,.
CCOc1ccccc1C(=O)NC(C)CCc1ccccc1 (stereo unspecified),i,i,i,i,-5,.,.,.
COc1ccc(C(=O)C2CCCN(C(=O)c3ccc(CSC)o3)C2)cc1F (stereo unspecified),i,i,i,i,-19,i,i,i
CCOC(=O)CSc1nc2ccccc2c(=O)n1Cc1ccco1,i,i,i,i,-8,.,.,.
COc1cc(C2Nc3ccccc3C(=O)N2c2ccc(Cl)cc2)c(Cl)cc1OCC(=O)O (stereo unspecified),i,i,i,i,-8,.,.,.
S=C(c1ccc(-c2cc(Cl)ccc2Cl)o1)N1CCCCC1,i,-12*,i,i,-8,46%*,i,42%*
O=C1CC(=O)N(CCNc2ncc(C(F)(F)F)cc2Cl)C(=O)N1,i,i,i,i,-6,.,.,.
Cc1nc(SCc2ccc(C(=O)O)cc2)c2c(C)c(C)sc2n1,i,i,i,i,-10,i,i,i
O=c1c2cc(Cl)ccc2[nH]c(=S)n1Cc1ccco1,i,i,i,i,-14,.,.,.
Cc1ccc(S(=O)(=O)N2CCCN(C(C)c3nc4ccccc4c(=O)[nH]3)CC2)cc1 (stereo unspecified),.,.,.,i,.,.,.,.
O=C(Nc1nc(-c2cc3ccccc3oc2=O)cs1)c1ccc(Br)o1,i,-9.9*,i,i,-3,26%*,i,i
Clc1ccc(-c2ccc(-c3nn4c(-c5ccco5)nnc4s3)o2)cc1,i,-9.8*,i,i,-9,40%*,i,i
